Entries after “also recorded” stand apart in the source; their conditions may differ.
Legend:
[1] = test system: BrdU+ cells in the hippocampal dentate gyrus; assay: In vivo neurogenesis; set-up: species or system C57BL/J6 mice; conditions: for proneurogenic activity (BrdU+ cells in dentate gyrus), in words: 10 μM solution infused ICV, 12 μL/day, 7 days, live mice
Method in brief: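 Adult (12-week-old) wild-type C57BL/J6 mice, 4 per compound. Test compound solutions (10–0.01 μM) delivered by osmotic minipump into the left lateral ventricle at 12 μL/day for 7 days; the vehicle was artificial CSF. BrdU+ cells counted in SGZ/dentate gyrus of the contralateral hemisphere, every fifth 40 μm section, normalized to dentate volume. Mean ± SEM.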

histamine H2 receptor = histamine H2 receptor (Homo sapiens, UniProt P25021); assay: Histamine H2 competition binding assay; conditions: for Histamine H2 binding (% displacement @ 10 μM): displacement of [125I]aminopotentidine (0.1 nM) with 10 μM drug
HeLa cells = assay: Cell viability assay; format: cell-based
hERG channel = hERG channel (Homo sapiens, UniProt Q12809)
[2] = test system: BrdU+ cells in the hippocampal dentate gyrus; conditions: cited from earlier work
neurogenesis = conditions: cited from earlier work
[3] = test system: dentate gyrus in mice deficient in the npas3 gene; conditions: cited from earlier work
[4] = test system: neurogenesis in the dentate gyrus; conditions: rats, cited from earlier work
neural precursor cells = conditions: time-course experiments; cited from earlier work
[5] = mouse, in vivo, cited from earlier work
[6] = test system: embryonic, weaning or adult mice; conditions: mouse, in vivo; cited from earlier work

Sequence of histamine H2 receptor (P25021 whole entry): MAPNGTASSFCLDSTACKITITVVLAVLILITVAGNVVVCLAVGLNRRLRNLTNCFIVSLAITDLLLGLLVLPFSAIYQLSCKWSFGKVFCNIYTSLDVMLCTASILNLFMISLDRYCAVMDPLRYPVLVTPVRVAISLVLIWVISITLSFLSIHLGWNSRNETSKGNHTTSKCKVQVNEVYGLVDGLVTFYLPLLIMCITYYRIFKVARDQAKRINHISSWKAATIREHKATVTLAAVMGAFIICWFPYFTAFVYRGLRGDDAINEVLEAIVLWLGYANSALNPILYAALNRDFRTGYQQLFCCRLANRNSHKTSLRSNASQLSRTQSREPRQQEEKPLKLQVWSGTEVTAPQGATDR
Sequence of hERG channel (Q12809 whole entry): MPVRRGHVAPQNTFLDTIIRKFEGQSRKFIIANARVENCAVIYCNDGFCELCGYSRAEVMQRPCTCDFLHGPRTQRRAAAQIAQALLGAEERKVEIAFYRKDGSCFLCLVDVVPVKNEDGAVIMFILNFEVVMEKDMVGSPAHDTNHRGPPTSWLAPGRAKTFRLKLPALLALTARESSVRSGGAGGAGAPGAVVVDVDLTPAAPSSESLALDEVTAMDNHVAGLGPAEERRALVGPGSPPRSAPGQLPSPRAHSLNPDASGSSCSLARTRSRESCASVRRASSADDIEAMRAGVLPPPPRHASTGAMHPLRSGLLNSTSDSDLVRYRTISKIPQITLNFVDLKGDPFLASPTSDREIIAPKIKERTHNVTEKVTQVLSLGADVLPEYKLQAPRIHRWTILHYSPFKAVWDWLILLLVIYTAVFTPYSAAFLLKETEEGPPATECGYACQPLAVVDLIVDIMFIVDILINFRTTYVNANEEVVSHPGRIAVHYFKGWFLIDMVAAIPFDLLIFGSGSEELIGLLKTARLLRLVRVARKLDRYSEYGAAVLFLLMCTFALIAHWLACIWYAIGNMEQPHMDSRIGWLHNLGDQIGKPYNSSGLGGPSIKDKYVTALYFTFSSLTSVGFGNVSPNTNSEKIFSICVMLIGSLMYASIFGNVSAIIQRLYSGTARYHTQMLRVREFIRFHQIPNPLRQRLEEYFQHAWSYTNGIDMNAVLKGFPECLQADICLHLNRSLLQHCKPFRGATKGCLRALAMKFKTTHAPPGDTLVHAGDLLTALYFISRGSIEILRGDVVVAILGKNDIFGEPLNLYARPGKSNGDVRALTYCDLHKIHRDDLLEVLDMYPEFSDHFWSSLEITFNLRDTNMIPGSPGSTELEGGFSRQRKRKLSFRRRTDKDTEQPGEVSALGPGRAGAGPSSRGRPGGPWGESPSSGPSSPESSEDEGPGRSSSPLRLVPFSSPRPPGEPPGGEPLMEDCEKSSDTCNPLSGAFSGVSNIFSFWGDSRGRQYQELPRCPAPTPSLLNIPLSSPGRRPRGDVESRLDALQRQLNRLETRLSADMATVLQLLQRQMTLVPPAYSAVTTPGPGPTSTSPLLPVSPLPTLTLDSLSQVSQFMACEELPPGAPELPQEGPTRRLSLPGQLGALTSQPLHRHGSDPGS

SMILES: OC(CNc1ccccc1)Cn1c2ccc(Cl)cc2c2cc(Cl)ccc21 (centres unmarked) [Compound 1]
- proneurogenic activity (BrdU+ cells in dentate gyrus), in words [1]: did not appear active

SMILES: OC(CNc1ccccc1)Cn1c2ccc(Br)cc2c2cc(Br)ccc21 (centres unmarked) [Compound P7C3]
- Histamine H2 binding, in words (histamine H2 receptor; 10 μM drug): modest binding
- Histamine H2 binding (% displacement @ 10 μM) (histamine H2 receptor): 63 % displacement
- GI50 (HeLa cells): 5.1 µM
- hERG binding (% displacement @ 10 μM) (hERG channel): 92 % displacement
- Half life in cell culture, Mouse hepatocytes (mouse hepatocytes): >4 h
- Half life in cell culture, Human hepatocytes (human hepatocytes): >4 h
- neurogenesis activity, 1 μM solution ([2]; 1 μM solution infused ICV, 12 μL/day for 7 days): maintains activity
- number of BrdU+ cells relative to mice treated with vehicle alone ([2]; 10 μM ICV, 7 days, vehicle artificial CSF, similar number as FGF-2): approximately twice
- neurogenesis activity, oral dose 1 mg/kg (neurogenesis; oral dose 1 mg/kg): measurable activity
- neurogenesis activity, oral dose 5 mg/kg (neurogenesis; oral dose of 5 mg/kg): maximal neurogenesis activity
- structure and function of the dentate gyrus [3]: repair the structure and function of the dentate gyrus
- cognitive capacity ([4]; as a function of terminal aging): preserved cognitive capacity
- neurogenesis in the dentate gyrus ([4]; terminal aging): enhanced neurogenesis in the dentate gyrus
- neuron cell death ([4]; terminal aging): impeded neuron cell death
- proliferation of neural precursor cells (neural precursor cells): does not stimulate proliferation
- AUC brain: AUC plasma ratio ([5]; po): 3.7
- oral availability, in words [5]: orally available
- toxicity to mice [6]: not toxic

SMILES: OC(CNc1ccccc1)Cn1c2ccccc2c2ccccc21 (centres unmarked) [Compound 2]
- proneurogenic activity (BrdU+ cells in dentate gyrus), in words [1]: did not appear active

SMILES: COc1cccc(NCC(O)Cn2c3ccc(Br)cc3c3cc(Br)ccc32)c1 (centres unmarked) [Compound 7]
- proneurogenic activity (BrdU+ cells in dentate gyrus), in words [1]: well tolerated; also recorded: little effect on activity
- difference in activity between the two enantiomers ([1]; enantiomeric pairs tested, same enantiomer more active in all three cases): significant difference in activity

SMILES: CCOc1cccc(NCC(O)Cn2c3ccc(Br)cc3c3cc(Br)ccc32)c1 (centres unmarked) [Compound 21]
- proneurogenic activity (BrdU+ cells in dentate gyrus), in words [1]: essentially abrogated activity

SMILES: COc1ccc(NCC(O)Cn2c3ccc(Br)cc3c3cc(Br)ccc32)cc1 (centres unmarked) [Compound 8]
- proneurogenic activity (BrdU+ cells in dentate gyrus), in words [1]: well tolerated; also recorded: highly active

SMILES: COc1ccc(NCC(F)Cn2c3ccc(Br)cc3c3cc(Br)ccc32)cc1 (centres unmarked) [Compound 54]
- proneurogenic activity (BrdU+ cells in dentate gyrus), in words [1]: improved by fluorination

SMILES: CCOc1ccc(NCC(O)Cn2c3ccc(Br)cc3c3cc(Br)ccc32)cc1 (centres unmarked) [Compound 4-OEt]
- proneurogenic activity (BrdU+ cells in dentate gyrus), in words [1]: highly active

SMILES: OC(CNc1ccccc1)Cn1c2ccc(Cl)cc2c2cc(Cl)ccc21 (centres unmarked) [Compound 17]
- proneurogenic activity (BrdU+ cells in dentate gyrus), in words [1]: little activity

SMILES: Cc1ccc2c(c1)c1c(n2CCc2ccc(C)nc2)CCN(C)C1 [dimebon, reference compound]
- proneurogenic activity (BrdU+ cells in dentate gyrus), in words [1]: active in our neurogenesis assay, but substantially less so than P7C3
- Histamine H2 binding (% displacement @ 10 μM) (histamine H2 receptor): 99 % displacement

SMILES: [N-]=[N+]=Nc1ccc(NCC(O)Cn2c3ccc(Br)cc3c3cc(Br)ccc32)cc1 (centres unmarked) [Compound 23]
- proneurogenic activity (BrdU+ cells in dentate gyrus), in words [1]: highly active

SMILES: FC(CNc1ccccc1)Cn1c2ccc(Br)cc2c2cc(Br)ccc21 (centres unmarked) [Compound 52]
- proneurogenic activity (BrdU+ cells in dentate gyrus), in words [1]: gains little from fluorination

SMILES: [N-]=[N+]=Nc1cccc(NCC(O)Cn2c3ccc(Br)cc3c3cc(Br)ccc32)c1 (centres unmarked) [Compound 22]
- proneurogenic activity (BrdU+ cells in dentate gyrus), in words [1]: substantially decreased activity
